According to ChEMBL document CHEMBL4219021, “Discovery of a Small-Molecule Degrader of Bromodomain and Extra-Terminal (BET) Proteins with Picomolar Cellular Potencies and Capable of Achieving Tumor Regression” (J Med Chem, 2018):
Calls of active or inactive are those of the source. No cut-off for these calls is given here.

Key:
[1] = target: T1, Protein cereblon/Bromodomain-containing protein 3/Cullin-4A (Homo sapiens) (UniProt Q15059+Q96SW2+Q13619); assay: Induction of cereblon/cullin 4A-mediated BRD3 degradation in human RS4:11 cells at 1 nM after 3 hrs in presence of NAE inhibitor MLN4924 by Western blot method; format: cell-based
T1 sequence (Q13619 whole entry, looked up): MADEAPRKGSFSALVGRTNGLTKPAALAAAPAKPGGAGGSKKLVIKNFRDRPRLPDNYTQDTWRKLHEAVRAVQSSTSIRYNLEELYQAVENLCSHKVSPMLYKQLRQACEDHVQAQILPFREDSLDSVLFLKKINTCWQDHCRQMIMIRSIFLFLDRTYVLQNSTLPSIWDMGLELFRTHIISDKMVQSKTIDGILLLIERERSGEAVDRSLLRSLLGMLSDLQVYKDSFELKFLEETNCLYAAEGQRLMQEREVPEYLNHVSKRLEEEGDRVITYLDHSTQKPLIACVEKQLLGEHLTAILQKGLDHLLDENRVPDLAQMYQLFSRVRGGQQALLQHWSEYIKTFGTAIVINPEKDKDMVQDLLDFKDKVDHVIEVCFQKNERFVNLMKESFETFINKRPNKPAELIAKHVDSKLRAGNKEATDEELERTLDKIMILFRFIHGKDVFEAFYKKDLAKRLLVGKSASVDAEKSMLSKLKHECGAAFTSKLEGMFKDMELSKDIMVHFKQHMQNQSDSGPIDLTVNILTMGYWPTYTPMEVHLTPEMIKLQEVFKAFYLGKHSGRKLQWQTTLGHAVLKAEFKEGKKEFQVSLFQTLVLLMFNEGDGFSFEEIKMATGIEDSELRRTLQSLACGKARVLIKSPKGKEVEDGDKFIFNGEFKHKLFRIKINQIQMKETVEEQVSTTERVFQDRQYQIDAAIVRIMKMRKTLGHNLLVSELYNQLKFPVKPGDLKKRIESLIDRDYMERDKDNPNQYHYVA
T1 sequence (Q15059 whole entry, looked up): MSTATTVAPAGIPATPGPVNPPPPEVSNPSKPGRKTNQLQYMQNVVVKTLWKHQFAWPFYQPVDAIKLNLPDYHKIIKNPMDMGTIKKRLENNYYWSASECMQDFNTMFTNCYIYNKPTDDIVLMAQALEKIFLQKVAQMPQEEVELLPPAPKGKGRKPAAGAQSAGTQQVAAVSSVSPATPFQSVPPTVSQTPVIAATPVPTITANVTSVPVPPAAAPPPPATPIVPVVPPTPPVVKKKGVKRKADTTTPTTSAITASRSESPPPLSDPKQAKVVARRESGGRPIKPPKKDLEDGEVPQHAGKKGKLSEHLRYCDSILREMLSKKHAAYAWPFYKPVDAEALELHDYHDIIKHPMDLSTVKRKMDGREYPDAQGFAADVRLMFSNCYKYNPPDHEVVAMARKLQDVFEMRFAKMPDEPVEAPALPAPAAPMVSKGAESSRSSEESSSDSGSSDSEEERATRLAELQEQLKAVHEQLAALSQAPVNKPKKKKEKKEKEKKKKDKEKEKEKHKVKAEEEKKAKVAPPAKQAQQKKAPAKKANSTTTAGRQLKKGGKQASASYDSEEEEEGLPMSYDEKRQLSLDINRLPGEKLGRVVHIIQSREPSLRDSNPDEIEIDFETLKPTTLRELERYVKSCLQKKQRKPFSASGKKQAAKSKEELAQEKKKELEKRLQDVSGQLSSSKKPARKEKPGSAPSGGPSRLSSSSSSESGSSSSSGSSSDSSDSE
T1 sequence (Q96SW2 whole entry, looked up): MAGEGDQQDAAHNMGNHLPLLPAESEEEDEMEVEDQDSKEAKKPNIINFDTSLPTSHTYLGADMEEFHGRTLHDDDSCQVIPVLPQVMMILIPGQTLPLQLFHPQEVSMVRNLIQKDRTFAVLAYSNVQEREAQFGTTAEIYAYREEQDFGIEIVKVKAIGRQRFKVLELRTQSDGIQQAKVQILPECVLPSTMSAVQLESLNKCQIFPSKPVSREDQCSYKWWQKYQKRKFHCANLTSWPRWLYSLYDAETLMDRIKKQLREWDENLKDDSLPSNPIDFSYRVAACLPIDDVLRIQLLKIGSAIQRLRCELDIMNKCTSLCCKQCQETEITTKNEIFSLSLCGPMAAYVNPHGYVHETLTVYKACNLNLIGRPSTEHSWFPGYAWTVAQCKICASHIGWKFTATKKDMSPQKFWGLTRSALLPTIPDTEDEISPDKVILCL

[2] = target: T2, Protein cereblon/Bromodomain-containing protein 4/Cullin-4A (Homo sapiens) (UniProt O60885+Q96SW2+Q13619); assay: Induction of cereblon/cullin 4A-mediated BRD4 degradation in human RS4:11 cells at 1 nM after 3 hrs in presence of proteosome inhibitor MG-132 by Western blot method; format: cell-based
[3] = target: T1, Protein cereblon/Bromodomain-containing protein 3/Cullin-4A (Homo sapiens); assay: Induction of cereblon/cullin 4A-mediated BRD3 degradation in human RS4:11 cells at 1 nM after 3 hrs in presence of proteosome inhibitor MG-132 by Western blot method; format: cell-based
[4] = target: T2, Protein cereblon/Bromodomain-containing protein 4/Cullin-4A (Homo sapiens); assay: Induction of cereblon/cullin 4A-mediated BRD4 degradation in human RS4:11 cells at 1 nM after 3 hrs in presence of NAE inhibitor MLN4924 by Western blot method; format: cell-based
[5] = target: T2, Protein cereblon/Bromodomain-containing protein 4/Cullin-4A (Homo sapiens); assay: Induction of cereblon/cullin 4A-mediated BRD4 degradation in human RS4:11 cells at 0.03 nM after 24 hrs by Western blot method; format: cell-based
How it was run: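 Western blot of RS4;11 cells (2 × 10⁶ cells/well) in RPMI 1640 with 10% FBS, 37 °C, 5% CO₂, used within three months of thawing. Compound exposure was 3 h or 24 h at the indicated concentrations. Cells were lysed in RIPA with protease inhibitors, and BRD2, BRD3 and BRD4 were detected with specific antibodies, with GAPDH as loading control.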

[6] = target: T3, Protein cereblon/Bromodomain-containing protein 2/Cullin-4A (Homo sapiens) (UniProt P25440+Q96SW2+Q13619); assay: Induction of cereblon/cullin 4A-mediated BRD2 degradation in human RS4:11 cells at 0.1 nM after 24 hrs by Western blot method; format: cell-based
T3 sequence (P25440 whole entry, looked up): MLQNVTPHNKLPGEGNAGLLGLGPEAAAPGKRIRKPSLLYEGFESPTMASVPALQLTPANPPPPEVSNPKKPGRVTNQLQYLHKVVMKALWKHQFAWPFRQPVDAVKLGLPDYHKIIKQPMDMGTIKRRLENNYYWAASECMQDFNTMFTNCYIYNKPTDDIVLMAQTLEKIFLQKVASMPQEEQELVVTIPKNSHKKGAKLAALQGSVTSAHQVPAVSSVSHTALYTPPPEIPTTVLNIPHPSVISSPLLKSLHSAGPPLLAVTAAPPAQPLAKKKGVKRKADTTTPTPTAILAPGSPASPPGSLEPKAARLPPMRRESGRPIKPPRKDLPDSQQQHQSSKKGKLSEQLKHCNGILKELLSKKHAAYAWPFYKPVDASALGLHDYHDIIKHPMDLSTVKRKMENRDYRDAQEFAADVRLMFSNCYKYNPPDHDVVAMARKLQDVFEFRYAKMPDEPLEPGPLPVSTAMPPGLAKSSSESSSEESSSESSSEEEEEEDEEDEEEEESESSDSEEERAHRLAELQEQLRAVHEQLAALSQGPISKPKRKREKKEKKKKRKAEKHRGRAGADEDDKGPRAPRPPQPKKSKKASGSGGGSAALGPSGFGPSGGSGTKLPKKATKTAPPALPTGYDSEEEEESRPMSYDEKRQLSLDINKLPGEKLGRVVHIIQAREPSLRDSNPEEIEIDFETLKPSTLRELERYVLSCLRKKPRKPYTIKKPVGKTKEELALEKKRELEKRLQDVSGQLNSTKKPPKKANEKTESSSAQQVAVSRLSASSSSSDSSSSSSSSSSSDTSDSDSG
T3 sequence (Q13619 whole entry, looked up): as the sequence (Q13619 whole entry, looked up) above
T3 sequence (Q96SW2 whole entry, looked up): as the sequence (Q96SW2 whole entry, looked up) above
How it was run: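 RS4;11 cells (2 × 10⁶/well) treated for 24 h at the indicated concentrations. Lysed in RIPA with protease inhibitors and immunoblotted for BRD2, BRD3, BRD4, c-Myc and PARP, with GAPDH as loading control.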

[7] = target: T1, Protein cereblon/Bromodomain-containing protein 3/Cullin-4A (Homo sapiens); assay: Induction of cereblon/cullin 4A-mediated BRD3 degradation in human RS4:11 cells after 3 hrs by Western blot method; format: cell-based
How it was run: (§1)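 RS4;11 cells (2 × 10⁶/well) treated for 3 h at the indicated concentrations. Lysed in RIPA with protease inhibitors and immunoblotted for BRD2, BRD3 and BRD4 with specific antibodies.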

[8] = target: T3, Protein cereblon/Bromodomain-containing protein 2/Cullin-4A (Homo sapiens); assay: Induction of cereblon/cullin 4A-mediated BRD2 degradation in human RS4:11 cells after 3 hrs by Western blot method; format: cell-based; how it was run: as §1
RS4-11 = assay: Induction of cell cycle arrest in human RS4:11 cells after 24 hrs by propidium iodide staining based flow cytometry; format: functional
How it was run: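 RS4;11 or MOLM-13 cells treated with compound for 24 h, then analyzed by flow cytometry. Cell cycle read by propidium iodide staining and apoptosis by annexin V/propidium iodide staining.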

Mus musculus [9] = assay: In vivo induction of cereblon/cullin 4A-mediated BRD2 degradation in tumor of SCID mouse xenografted with human RS4:11 cells at 5 mg/kg, iv administered as single dose measured after 24 hrs by Western blot method; format: functional, organism-based
How it was run: (§2)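 SCID mice bearing subcutaneous RS4;11 tumors received a single 5 mg/kg iv dose. Sacrificed at 1, 3, 6 and 24 h, with vehicle controls at 6 h, two mice per time point. Tumors ground in liquid nitrogen and lysed in CHAPS buffer, then immunoblotted for BRD2/3/4, c-Myc, PARP/cleaved PARP and caspase-3/cleaved caspase-3. Actin served as loading control.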

Mus musculus [10] = assay: In vivo induction of cereblon/cullin 4A-mediated BRD3 degradation in tumor of SCID mouse xenografted with human RS4:11 cells at 5 mg/kg, iv administered as single dose measured after 24 hrs by Western blot method; format: functional, organism-based; how it was run: as §2
Mus musculus [11] = assay: In vivo induction of cereblon/cullin 4A-mediated BRD4 degradation in tumor of SCID mouse xenografted with human RS4:11 cells at 5 mg/kg, iv administered as single dose measured after 24 hrs by Western blot method; format: functional, organism-based; how it was run: as §2
Mus musculus [12] = assay: Increase in caspase-3 cleavage in tumor of SCID mouse xenografted with human RS4:11 cells at 5 mg/kg administered as single dose measured up to 6 hrs by Western blot method; format: functional, organism-based; how it was run: as §2

## CCn1nc(C2CC2)cc1Nc1nc(C(=O)NCCCCCc2cccc3c2CN(C2CCC(=O)NC2=O)C3=O)nc2[nH]c3cc(-c4c(C)noc4C)c(OC)cc3c12 (stereo not drawn)
[1]
  Activity: inactive
[2]
  Activity: inactive
[3]
  Activity: inactive
[4]
  Activity: inactive
[5]
  Activity: Active
[6]
  Activity: Active
[7]
  Activity: Dose-dependent effect
[8]
  Activity: Dose-dependent effect
RS4-11
  Activity: Dose-dependent effect
Mus musculus [9]
  Activity: Active
Mus musculus [10]
  Activity: Active
Mus musculus [11]
  Activity: Active
Mus musculus [12]
  Activity: Active
